JMJD2C inh = inhibitors of human GASC-1 (JMJD2C) demethylase; Q9H3R0; GST-JMJD2C(1-420) H3K9me3 demethylation, DELFIA europium; inhibition, % at 2.35 µM; hit rate 0.069% among 330,000; AID 2099;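 active = more than half of a compound's replicate wells show inhibition beyond 50%, single wells judged on their own value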;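 also: signal counts dimethyl H3K9 product captured on neutravidin plate; 0% = median of DMSO wells and 100% = 0.3 times that DMSO median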
Target sequence (Q9H3R0 1-420 limits assumed): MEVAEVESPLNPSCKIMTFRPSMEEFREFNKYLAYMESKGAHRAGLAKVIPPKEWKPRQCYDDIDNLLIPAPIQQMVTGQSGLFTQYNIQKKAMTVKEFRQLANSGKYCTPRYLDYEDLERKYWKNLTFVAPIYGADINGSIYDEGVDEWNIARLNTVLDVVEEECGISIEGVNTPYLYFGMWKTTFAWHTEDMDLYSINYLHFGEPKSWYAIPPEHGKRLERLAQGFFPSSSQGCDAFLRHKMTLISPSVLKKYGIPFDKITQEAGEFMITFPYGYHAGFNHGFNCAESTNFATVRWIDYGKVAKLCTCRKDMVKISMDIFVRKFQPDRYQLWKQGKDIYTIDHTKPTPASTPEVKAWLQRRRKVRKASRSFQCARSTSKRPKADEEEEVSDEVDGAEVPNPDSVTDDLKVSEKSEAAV
NPR1 activator = GC-A (human) enzyme activation | P16066 | HEK293 GC-A cells, cGMP TR-FRET, EC30 ANP; 0% at EC30 ANP, 100% saturating ANP | activation, % at 10 µM | hit rate 0.14% among 370,000 | AID 1671463; in the data active = activation above about 40%
aDG glyco up = increases alpha dystroglycan glycosylation; activation, % at 10 µM; hit rate 0.22% among 360,000; Pro5-aDG cells, alpha-DG glycosylation AlphaScreen (IIH6); 0% Pro5, 100% B10-LARGE cell signal;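 active = activation of at least 8% versus controls, or a plate z-score of at least 8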;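 also: Pro5 are CHO cells carrying HIG-tagged alpha-DG that lacks glycosylation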
GRIN3A LBD mod = modulates the human NR3A ligand-binding domain | AID 1259313 | hit rate 2.5% among 340,000 | Tm shift relative to glycine control, % at 25 µM | NR3A LBD differential scanning fluorimetry, Tm shift; 0% = protein alone, 100% = glycine-bound protein;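 active = melting temperature shift of at least 10% of the positive control shift, at one fixed dose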
GC-B act = GC-B (human) receptor activation | HEK293-GC-B cells, CNP EC30, cGMP TR-FRET; 0% at EC30 CNP, 100% saturating CNP | activation, % at 10 µM | hit rate 0.11% among 370,000 | AID 1920062;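 active = activation at 10 µM reaching about 35% in either raw or pattern-adjusted values, limit read from the data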
Hep lipid drop = hepatic lipid droplet formation modulation; AML12 mouse hepatocytes, oleate lipid droplets, BODIPY imaging; hit rate 0.4% among 240,000; inhibition, % at 6.5 µM;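 active = lipid droplet intensity inhibited by at least 50%, with more than 500 cells counted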
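System: AML12 hepatocytes (mouse). Probe or stimulus: oleic acid at 100 µM to induce lipid droplet formation. Times: overnight treatment with compound plus oleate. Detection: Image-based BODIPY and DAPI two-channel analysis. Evaluation: percent inhibition of filter-corrected integrated lipid droplet intensity per well.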
Active calls of the source: *; x = no result given. The list is not random: actives were taken first. Their share in the collection is about 3%.

SMILES | JMJD2C inh | NPR1 activator | aDG glyco up | GRIN3A LBD mod | GC-B act | Hep lipid drop
CCCCNC1=CC(=O)C(=O)c2ccccc21 | -3 | -2 | 6.9* | 1 | 2 | 4
Cc1cc(F)ccc1S(=O)(=O)Nc1ccccc1C(=O)Nc1ccccc1-c1nc2ccccc2[nH]1 | -2 | x | 1 | 18* | x | 5
CCOc1ccc(NC(=O)Nc2nc3ccc(S(C)(=O)=O)cc3s2)cc1 | -2 | 1 | 0 | 30* | -5 | 12
COc1ccc(/C(N)=N/OC(=O)c2cccs2)cc1OC | 16 | 7 | 0 | 22* | -3 | 3
CC(C)C(c1nnnn1Cc1ccc2c(c1)OCO2)N1CCN(c2ccccc2)CC1 (stereo not drawn) | 6 | -8 | 0 | 13* | -2 | x
CCOC(=O)c1sc(NC(=O)Nc2cccc(Cl)c2)cc1C | 9 | -32 | 0 | 24* | -12 | -37
Oc1ccc(-c2csc(-c3c[nH]c4ccccc34)n2)c(O)c1 | -4 | -11 | 0 | 34* | -14 | 12
CCCCCC(=O)NC(=S)Nc1ccc(Cl)cn1 | -1 | 3 | 0 | 1 | 5 | -25
O=C1/C(=C\c2ccc(O)cc2)SC(=S)N1/N=C/c1ccc(O)cc1 | -4 | -4 | 0 | 19* | -5 | x
NC(N)=NS(=O)(=O)c1ccc(NC(=S)NC(=O)/C=C/c2cccs2)cc1 | 3 | -1 | 0 | 11* | -4 | -7
N#Cc1ccccc1OCC(=O)OCC(=O)NC1CCCC1 | 5 | 1 | 0 | -1 | 1 | x
CC1(C(=O)NS(=O)(=O)c2ccccc2)CCN1C(=O)CC1CC1 (stereo not drawn) | x | 1 | 0 | x | -2 | x
O=C(NCCc1ccccc1)OCc1cn(Cc2cccc(F)c2F)nn1 | x | 3 | x | x | 3 | x
N/C(=N\OC(=O)/C=C/c1ccccc1Cl)c1ccncc1 | 3 | 8 | 0 | 12* | -5 | 0
Cc1cccc(OCCNC(=O)c2ncn[nH]2)c1 | -3 | 3 | 0 | -1 | 3 | -3
Cc1c(Cc2ccccc2)c(=O)n2c([nH]c3ccccc32)c1C#N | 0 | 5 | 0 | 1 | 6 | -24
Cc1ccc(-c2c(C(=O)NCc3ccc(F)cc3)oc(=O)c3ccccc23)cc1 | 5 | -18 | 0 | 14* | -8 | -13
c1ccc(-n2c(SCc3cccc4ccccc34)nnc2-c2ccccn2)cc1 | x | -8 | x | x | -12 | x
C#CCOCCOCCOCCNc1nc(N2CCN(C(=O)CCCCCCCCCCNC(=O)[C@H](CO)n3cc(CCCSC)nn3)CC2)nc(N2CCN(C(=O)CCCCCCCCCCNC(=O)[C@H](CCCN=C(N)N)n3cc(C[C@@H](C)CC)nn3)CC2)n1 | 57* | x | -1 | 7 | x | x
CCOC(=O)c1c(NC(=O)CSc2nnnn2-c2ccccc2)sc2c1CCC(C)C2 (stereo not drawn) | -4 | 1 | 0 | 17* | 9 | -20
CS(=O)(=O)c1ccc2nc(NC(=O)c3cccc([N+](=O)[O-])c3)sc2c1 | 15 | -2 | 0 | 7 | 4 | -2
O=C(CSc1nc2ccccc2[nH]1)N1c2ccccc2Sc2ccccc21 | 22 | -20 | 0 | -2 | -8 | 7
Cc1c(Cl)cccc1-n1c(SCC(=O)N2CCC(C(=O)O)CC2)nc2ccccc2c1=O | -14 | -1 | 0 | -1 | 6 | 1
C/C(C=NNC(=O)CSc1nnc(-c2ccc(Cl)cc2)n1-c1ccccc1)=C\c1ccccc1 | x | -3 | x | x | -2 | x
C[C@H](N)C(=O)NC[C@H]1O[C@@H](n2cnc3c(N)ncnc32)[C@H](O)[C@@H]1O | x | -2 | 0 | 3 | 2 | x
SMILES | JMJD2C inh | NPR1 activator | aDG glyco up | GRIN3A LBD mod | GC-B act | Hep lipid drop
CCOC(=O)c1sc(NC(=O)Nc2ccc(Cl)cc2)nc1C | -23 | -7 | 1 | 28* | -10 | x
CCOC(=O)c1[nH]c2ccc(F)cc2c1NC(=O)c1ccccc1C(=O)O | 8 | 1 | 0 | 2 | 5 | 10
N#CC1=C(N)Oc2cc(O)ccc2C1c1ccccc1 (stereo not drawn) | -4 | 57* | 0 | -3 | 0 | -1
C=CCOc1ccc(/C=C/C(=O)OCC(=O)NCCCc2ccccc2)cc1 | 16 | 1 | 0 | 15* | 2 | x
Cc1sc2ncnc(N3CCC(C(=O)Nc4cc(C(F)(F)F)ccc4OCC(F)(F)F)CC3)c2c1C | x | -6 | 1 | -1 | -8 | x
S=C(NCCc1ccccc1)Nc1ccc(Nc2ccccc2)cc1 | 0 | -2 | 2 | 23* | 4 | 4
CSCCC(NC(=O)c1ccco1)C(=O)NC1CCC(C)CC1 (stereo not drawn) | -4 | 3 | 0 | -3 | 2 | x
Cc1ccc(C(=O)Nc2ccc(C(=O)N/N=C/c3cccnc3)cc2)cc1 | 7 | -2 | 0 | 11* | -3 | -4
COC1=CC(=O)C(O)=C(CCCCCCC/C=C/CCCCCCCC2=C(O)C(=O)C=C(OC)C2=O)C1=O | -5 | x | 0 | 25* | x | x
O=C(Cc1cccs1)Nc1ccc(C(=O)O)cc1 | -1 | 1 | 2 | 0 | 1 | x
COc1ccc(-c2cn3cc(C)ccc3n2)cc1Br | -2 | -4 | 94* | 5 | -4 | 10
CCCC(=O)Nc1sc2c(c1C#N)CC(C)(C)NC2(C)C | -2 | 0 | 0 | 0 | -5 | -2
Cc1cc(C)c2c(N)c(C(=O)Nc3ncc(C)s3)sc2n1 | x | -1 | 3 | -8 | 0 | -9
O=C(O)c1cccc(COc2ccccc2Cl)c1 | 80 | 8 | 0 | -1 | 3 | -9
Cn1nnnc1SC(C(=O)Nc1cccc(C(F)(F)F)c1)c1ccccc1 (stereo not drawn) | 5 | -12 | 2 | 13* | -8 | -10
Cn1c(N)c(C(=O)COC(=O)/C=C/c2ccc(Cl)c(Cl)c2)c(=O)n(C)c1=O | 3 | 3 | 2 | 17* | -1 | x
COC(=O)C1CN(C2CCCC2)CCS(=O)(=O)N1Cc1cn(Cc2ccc(C)cc2)nn1 (stereo not drawn) | x | 0 | x | x | 8 | x
O=C(COC(=O)C1(c2ccccc2F)CCCC1)NCc1ccc2c(c1)OCO2 | 0 | -1 | 0 | 2 | -1 | 7
COc1ccc(C(=O)OCCCN(C)C2CN(Cc3cn(Cc4ccccc4Cl)nn3)S(=O)(=O)C2)cc1OC (stereo not drawn) | x | -2 | x | x | -8 | x
CC1(C)c2ssc(=S)c2-c2ccccc2N1C(=O)CSC1=NCCS1 | -1 | -2 | -1 | 0 | -1 | x
O=C(O)C(Cc1ccccc1)N1C(=O)c2c(Cl)c(Cl)c(Cl)c(Cl)c2C1=O (stereo not drawn) | 7 | -1 | 0 | 11* | 0 | x
